Experiments:
Human alphaherpesvirus 2 = test: Antiviral activity against Human herpesvirus 2 strain G infected human HEL cells assessed as reduction of virus-induced cytopathic effect after 3 days by colorimetric formazan-based MTS assay; assay type: functional, organism-based; details: Human alphaherpesvirus 2, strain G, 72 h
How it was run: (§1)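 Confluent cell monolayers were infected with 100 CCID50 of virus, and serial dilutions of compound were added at the time of infection.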

[1] = tested on: Vesicular stomatitis virus; test: Antiviral activity against Vesicular stomatitis virus infected human HEL cells assessed as reduction of virus-induced cytopathic effect after 3 days by colorimetric formazan-based MTS assay; assay type: functional, organism-based; details: 72 h; how it was run: as §1
[2] = Cytotoxicity against Homo sapiens (human) HEL cells assessed as change in cellular morphology; assay type: cell-based
Vaccinia virus = test: Antiviral activity against Vaccinia virus infected human HEL cells assessed as reduction of virus-induced cytopathic effect after 3 days by colorimetric formazan-based MTS assay; assay type: functional, organism-based; details: Orthopoxvirus vaccinia, 72 h; how it was run: as §1
Felid alphaherpesvirus 1 = test: Antiviral activity against Felid herpesvirus 1 infected cat CRFK cells assessed as reduction of virus-induced cytopathic effect after 3 days by colorimetric formazan-based MTS assay; assay type: functional, organism-based; details: Felid alphaherpesvirus 1, CRFK, 72 h
How it was run: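 Cells grown to confluency in 96-well plates ([…], Vero for lines 9–10) were infected with 100 CCID50 of virus, and serial compound dilutions were added at infection. Plates were incubated at 37 °C for 3 days, until complete CPE appeared in untreated virus controls.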

Human alphaherpesvirus 1 [3] = test: Antiviral activity against acyclovir-resistant thymidine kinase negative Human herpesvirus 1 strain KOS infected human HEL cells assessed as reduction of virus-induced cytopathic effect after 3 days by colorimetric formazan-based MTS assay; assay type: functional, organism-based; details: Human alphaherpesvirus 1, KOS, 72 h; how it was run: as §1
[4] = tested on: Feline infectious peritonitis virus; test: Antiviral activity against Feline Infectious peritonitis virus infected cat CRFK cells assessed as reduction of virus-induced cytopathic effect after 3 days by colorimetric formazan-based MTS assay; assay type: functional, organism-based; details: Alphacoronavirus 1, CRFK, 72 h; how it was run: as §1
[5] = Cytotoxicity against Felis catus (cat) CRFK cells assessed as change in cellular morphology; assay type: cell-based; details: CRFK cells
How it was run: (§2)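 Uninfected cells were exposed to compound in parallel with the antiviral cultures. The read-out is the minimum cytotoxic concentration that causes a microscopically detectable alteration of normal cell morphology.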

Influenza B virus = test: Antiviral activity against Influenza B virus infected in MDCK cells assessed as reduction of virus-induced cytopathic effect after 3 days by colorimetric formazan-based MTS assay; assay type: functional, organism-based; details: 72 h; how it was run: as §1
Influenza A virus = test: Antiviral activity against Unidentified Influenza A virus (H1N1) infected MDCK cells assessed as reduction of virus-induced cytopathic effect after 3 days by colorimetric formazan-based MTS assay; assay type: functional, organism-based; details: 72 h; how it was run: as §1
[6] = (§3) Cytotoxicity against MDCK cells assessed as change in cellular morphology; assay type: cell-based, Canis lupus familiaris; details: dog, MDCK cells; how it was run: as §2
MDCK = test: as §3; assay type: cell-based, Canis lupus familiaris; details: dog, mdck; how it was run: as §2
Influenza A virus H3N2 = test: Antiviral activity against Influenza A virus H3N2 infected MDCK cells assessed as reduction of virus-induced cytopathic effect after 3 days by colorimetric formazan-based MTS assay; assay type: functional, organism-based; details: 72 h; how it was run: as §1
Escherichia coli = test: Antibacterial activity against Escherichia coli assessed as growth inhibition at 50 ug/ml by cup-plate method (reference value: 8 to 10 mm); assay type: functional; details: read-out: DIZ
Staphylococcus aureus = test: Antibacterial activity against Staphylococcus aureus assessed as growth inhibition at 50 ug/ml by cup-plate method (reference value: 8 to 10 mm); assay type: functional; details: read-out: DIZ
Bacillus subtilis = test: Antibacterial activity against Bacillus subtilis assessed as growth inhibition at 50 ug/ml by cup-plate method (reference value: 8 to 10 mm); assay type: functional; details: read-out: DIZ
Salmonella typhi = test: Antibacterial activity against Salmonella enterica subsp. enterica serovar Typhi assessed as growth inhibition at 50 ug/ml by cup-plate method (reference value: 8 to 10 mm); assay type: functional; details: read-out: DIZ
Proteus vulgaris = test: Antibacterial activity against Proteus vulgaris assessed as growth inhibition at 50 ug/ml by cup-plate method (reference value: 8 to 10 mm); assay type: functional; details: read-out: DIZ
Klebsiella pneumoniae = test: Antibacterial activity against Klebsiella pneumoniae assessed as growth inhibition at 50 ug/ml by cup-plate method (reference value: 8 to 10 mm); assay type: functional; details: read-out: DIZ
Human alphaherpesvirus 1 [7] = test: Antiviral activity against Human herpesvirus 1 strain KOS infected human HEL cells assessed as reduction of virus-induced cytopathic effect after 3 days by colorimetric formazan-based MTS assay; assay type: functional, organism-based; details: Human alphaherpesvirus 1, KOS, 72 h; how it was run: as §1
[8] = Inhibition of beta lactamase assessed as time for decolorization of iodine (reference value: 79.5 secs)
[9] = Inhibition of beta lactamase assessed as increase in time taken for iodine decolorization relative to control; design: concentration or dose not given beside the values; details: concentration not given here
[10] = (§4) Cytotoxicity against Homo sapiens (human) HeLa cells assessed as change in cellular morphology; assay type: cell-based; details: HeLa cells; how it was run: as §2
HeLa = test: as §4; assay type: cell-based; details: hela; how it was run: as §2
[11] = tested on: Vesicular stomatitis virus; test: Antiviral activity against Vesicular stomatitis virus infected human HeLa cells assessed as reduction of virus-induced cytopathic effect after 3 days by colorimetric formazan-based MTS assay; assay type: functional, organism-based; details: 72 h; how it was run: as §1
Coxsackievirus B4 [12] = test: Antiviral activity against Human coxsackievirus B4 infected African green monkey Vero cells assessed as reduction of virus-induced cytopathic effect after 3 days by colorimetric formazan-based MTS assay; assay type: functional, organism-based; details: Enterovirus B, 72 h; how it was run: as §1
[13] = tested on: Respiratory syncytial virus; test: Antiviral activity against Respiratory syncytial virus infected human HeLa cells assessed as reduction of virus-induced cytopathic effect after 3 days by colorimetric formazan-based MTS assay; assay type: functional, organism-based; details: 72 h; how it was run: as §1
Punta Toro virus = test: Antiviral activity against Punta Toro virus infected in African green monkey Vero cells assessed as reduction of virus-induced cytopathic effect after 3 days by colorimetric formazan-based MTS assay; assay type: functional, organism-based; details: 72 h; how it was run: as §1
[14] = Cytotoxicity against Chlorocebus aethiops (African green monkey) Vero cells assessed as change in cellular morphology; assay type: cell-based; details: chlorocebus sabaeus
Coxsackievirus B4 [15] = test: Antiviral activity against Human coxsackievirus B4 infected human HeLa cells assessed as reduction of virus-induced cytopathic effect after 3 days by colorimetric formazan-based MTS assay; assay type: functional, organism-based; details: Enterovirus B, 72 h; how it was run: as §1
Respirovirus muris = test: Antiviral activity against Sendai virus infected African green monkey Vero cells assessed as reduction of virus-induced cytopathic effect after 3 days by colorimetric formazan-based MTS assay; assay type: functional, organism-based; details: 72 h

Work on `Nc1nc2c(ncn2COCCO)c(=O)[nH]1` [ACYCLOVIR] yielded an EC50 (Human alphaherpesvirus 2) of 0.7 µM, an EC50 [1] of over 250 µM and an MCC [2] of over 250 µM. It also gave an EC50 (Vaccinia virus) of over 250 µM.

Molecule `Nc1nc2c(ncn2COC(CO)CO)c(=O)[nH]1` [GANCICLOVIR] has an EC50 (Human alphaherpesvirus 2) of 0.07 µM, an EC50 (Felid alphaherpesvirus 1) of 7.3 µM and an EC50 (Human alphaherpesvirus 1 [3]) of at least 20 µM. For the same molecule, the EC50 [4] was over 100 µM, the EC50 [1] was over 100 µM and the CC50 [5] was over 100 µM. The MCC [2] was over 100 µM and the EC50 (Vaccinia virus) was over 100 µM.

With `CC(N)C12CC3CC(CC(C3)C1)C2` (stereo not drawn) [RIMANTADINE] the EC50 (Influenza B virus) was over 100 µM, the EC50 (Influenza A virus) was 24.2 µM and the MCC [6] was 500 µM. For the same molecule, the CC50 (MDCK) was 259 µM and the EC50 (Influenza A virus H3N2) was 0.08 µM.

`CC1COc2c(N3CCN(C)CC3)c(F)cc3c(=O)c(C(=O)O)cn1c23` (stereo not drawn) [OFLOXACIN] showed a zone of inhibition at 50 µg/mL (Escherichia coli) of 31 mm, a zone of inhibition at 50 µg/mL (Staphylococcus aureus) of 31 mm and a zone of inhibition at 50 µg/mL (Bacillus subtilis) of 31 mm. For the same molecule, the zone of inhibition at 50 µg/mL (Salmonella typhi) was 31 mm, the zone of inhibition at 50 µg/mL (Proteus vulgaris) was 31 mm and the zone of inhibition at 50 µg/mL (Klebsiella pneumoniae) was 31 mm.

`Nc1ccn(C[C@@H](CO)OCP(=O)(O)O)c(=O)n1` [CIDOFOVIR] gave an EC50 (Human alphaherpesvirus 2) of 1.5 µM, an EC50 (Human alphaherpesvirus 1 [3]) of 6 µM and an EC50 [1] of over 250 µM. It also gave an EC50 (Human alphaherpesvirus 1 [7]) of 5 µM and an MCC [2] of over 250 µM.

Work on `O=c1[nH]c(=O)n([C@H]2C[C@H](O)[C@@H](CO)O2)cc1/C=C/Br` [BRIVUDINE] yielded an EC50 (Human alphaherpesvirus 1 [3]) of over 250 µM, an EC50 [1] of over 250 µM and an MCC [2] of over 250 µM. The EC50 (Vaccinia virus) was 29 µM.

`O=C(O)[C@H]1/C(=C/CO)O[C@@H]2CC(=O)N21` showed a TIME [8] of 0.0668 h and an inhibition [9] of 67%.

In the case of `Nc1ncnc2c1ncn2C[C@H](O)CO` [(S)-DHPA], the MCC [10] is reported as over 250 µM, the CC50 (HeLa) is reported as over 250 µM and the EC50 [11] is reported as over 250 µM. The EC50 (Coxsackievirus B4 [12]) was over 250 µM, the EC50 [13] was over 250 µM and the EC50 (Punta Toro virus) was over 250 µM. It also gave an MCC [14] of over 250 µM, an EC50 (Coxsackievirus B4 [15]) of over 250 µM and an EC50 (Respirovirus muris) of over 250 µM.

Source: ChEMBL document CHEMBL3045116, “Synthesis and biological evaluation of 2-(5-substituted-1-((diethylamino)methyl)-2-oxoindolin-3-ylidene)-N-substituted-hydrazinecarbothioamides” (Med Chem Res, 2013)
